Measured values taken from ChEMBL document CHEMBL1139440, “Chemical function based pharmacophore generation of endothelin-A selective receptor antagonists” (J Med Chem, 2004).
pIC50: −log10 of the molar value. Square brackets hold non-standard residues; d marks the D form. Peptide text beside a SMILES is read from it. * marks the point of attachment. Cbz = O=C(OCc1ccccc1)*

Molecular target: T1, Endothelin-1 receptor (Homo sapiens) (UniProt P25101)
T1 sequence (whole entry): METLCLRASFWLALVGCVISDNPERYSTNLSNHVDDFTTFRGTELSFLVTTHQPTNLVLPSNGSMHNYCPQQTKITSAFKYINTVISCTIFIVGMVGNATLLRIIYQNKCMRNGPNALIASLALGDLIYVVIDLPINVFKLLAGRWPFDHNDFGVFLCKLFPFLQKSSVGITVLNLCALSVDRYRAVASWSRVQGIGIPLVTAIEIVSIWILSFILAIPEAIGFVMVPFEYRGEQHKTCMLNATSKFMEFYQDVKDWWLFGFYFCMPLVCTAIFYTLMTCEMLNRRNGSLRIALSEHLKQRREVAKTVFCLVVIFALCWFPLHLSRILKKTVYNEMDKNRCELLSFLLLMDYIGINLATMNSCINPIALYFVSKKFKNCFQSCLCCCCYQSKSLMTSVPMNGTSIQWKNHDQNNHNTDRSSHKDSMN
Details: Vero

Row | pIC50 | SMILES
1 | 7.60 | CC(C)C[C@@H]1NC(=O)[C@@H](C(C)C)NC(=O)[C@@H]2CCCN2C(=O)[C@@H](CC(=O)O)NC(=O)[C@@H](Cc2c[nH]c3ccccc23)NC1=O (cyclo(L[dW][dD]P[dV]))

Molecular target: T2, Endothelin-1 receptor (Homo sapiens, UniProt P25101)
T2 sequence (P25101 whole entry): T1 sequence (whole entry)
Test: Inhibition of [125]ET-1 binding to human Endothelin A receptor expressed in vero cells
Type: cell-based
Details: not given
How it was run: (§1)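 Vero (green monkey renal) cells grown as monolayers at 37 °C in MEM with 10% FBS, nonessential amino acids and penicillin/streptomycin under 5% CO2. Whole-cell binding was done in triplicate (2 × 10^5 cells/well) in HEPES-buffered saline at pH 7.4 with 50 pM [125I]ET-1 for 1 h. Nonspecific binding was defined with 500 nM ET-1. Compounds were tested at ca. 10^-10–10^-4 M. Bound radioactivity was collected by filtration and counted.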

Row | pIC50 | SMILES
2 | 5.21 | COC(=O)c1cc(S(=O)(=O)Nc2cccc(-c3cnco3)c2)oc1C
3 | 6.66 | CC(C)C(NC(=O)OCc1ccccc1)C(=O)NC(Cc1ccc(O)cc1)C(=O)O (stereo not drawn) (Cbz-Val-Tyr-OH; configuration not given here)

Molecular target: T1, Endothelin-1 receptor (Homo sapiens)
Test: Inhibition of [125]ET-1 binding to human ETA receptor expressed in vero cells at 10E-4 M concentration
Type: cell-based
Details: not given
How it was run: as §1

Row | inhibition [%] | SMILES
4 | 77 | CCOc1cc(N2CCOCC2)c(OCC)cc1NS(=O)(=O)c1ccc(OC)cc1
5 | 60 | COc1ccc(NC(=O)CC(CC(=O)O)c2cc(OC)c(OC)c(OC)c2)cc1 (stereo not drawn)

Molecular target: T3, Endothelin receptor type B (Homo sapiens, UniProt P24530)
T3 sequence (P24530 whole entry): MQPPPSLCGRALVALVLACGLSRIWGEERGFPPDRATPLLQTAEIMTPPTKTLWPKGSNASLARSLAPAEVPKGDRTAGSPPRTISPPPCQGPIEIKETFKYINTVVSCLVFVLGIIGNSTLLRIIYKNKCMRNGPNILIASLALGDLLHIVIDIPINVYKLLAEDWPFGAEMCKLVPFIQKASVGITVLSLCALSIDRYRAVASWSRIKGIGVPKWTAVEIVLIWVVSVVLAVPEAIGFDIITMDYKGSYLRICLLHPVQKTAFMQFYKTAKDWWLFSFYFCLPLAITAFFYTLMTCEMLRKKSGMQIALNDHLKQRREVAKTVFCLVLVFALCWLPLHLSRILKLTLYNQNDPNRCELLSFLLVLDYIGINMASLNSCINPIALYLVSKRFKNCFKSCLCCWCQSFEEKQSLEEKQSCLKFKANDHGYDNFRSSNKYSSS
Test: Inhibitory concentration against Endothelin B receptor
Details: not given

Row | pIC50 | SMILES
6 | 5.29 | CCCCN(CCCC)C(=O)CN1C[C@H](c2ccc3c(c2)OCO3)[C@@H](CC(=O)O)[C@@H]1c1ccc(OC)cc1
7 | 6.59 | COc1ccc(C(=O)/C(Cc2cccc(OC)c2)=C(\C(=O)O)c2ccc3c(c2)OCO3)cc1
8 | 6.40 | CCCCC1=C(C(=O)O)[C@@H](c2ccc3c(c2)OCO3)Oc2ccc(OC(C)C)cc21

Molecular target: T4, Endothelin-1 receptor (Rattus norvegicus, UniProt P26684)
T4 sequence (P26684 whole entry): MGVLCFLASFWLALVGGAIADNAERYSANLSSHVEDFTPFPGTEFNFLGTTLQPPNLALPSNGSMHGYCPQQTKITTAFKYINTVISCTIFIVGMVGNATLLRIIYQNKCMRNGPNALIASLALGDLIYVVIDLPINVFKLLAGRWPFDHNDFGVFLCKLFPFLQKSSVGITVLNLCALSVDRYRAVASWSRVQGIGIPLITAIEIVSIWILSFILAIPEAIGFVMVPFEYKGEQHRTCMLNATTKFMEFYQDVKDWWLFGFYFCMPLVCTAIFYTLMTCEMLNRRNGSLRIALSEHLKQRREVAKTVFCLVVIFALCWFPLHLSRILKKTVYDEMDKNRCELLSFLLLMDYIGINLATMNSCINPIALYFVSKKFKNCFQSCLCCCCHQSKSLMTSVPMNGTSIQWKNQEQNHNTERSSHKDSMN
Test: Ability to displace [125I]ET1 from the rat endothelin A receptor expressed in rat aorta smooth muscle cells.
Type: cell-based
Details: not given

Row | SMILES | pIC50
9 | COc1cc(/C(C(=O)O)=C(\CC2CCCCC2)C(=O)c2ccc3c(c2)OCCO3)cc2c1OCO2 | 8.46
10 | CCCCN(CCCC)C(=O)CN1C[C@H](c2ccc3c(c2)OCO3)[C@@H](CC(=O)O)[C@@H]1c1ccc(OC)cc1 | 9.30
11 | COc1ccc(C(=O)/C(Cc2ccccc2)=C(\C(=O)O)c2cc(OC)c3c(c2)OCO3)cc1 | 8.17
12 | COc1ccc([C@H]2[C@H](C(=O)O)[C@@H](c3ccc4c(c3)OCO4)CN2CC(=O)Nc2cccc(C)c2C)cc1 | 7.80
13 | COC1=C(C(=O)O)[C@H](c2ccc3c(c2)OCO3)Oc2ccc(OC(C)C)cc21 | 8.28
14 | COc1ccc(C(=O)/C(Cc2ccc(-c3ccccc3)cc2)=C(\C(=O)O)c2ccc3c(c2)OCO3)cc1 | 6.70
15 | CCOc1ccc2c(c1)[C@@H](c1ccc(OC)cc1OCC(=O)O)N(CC(=O)O)[C@@H]2c1ccc2c(c1)OCO2 | 8.27
16 | COC(=O)CCCCOc1cc(C/C(C(=O)c2ccc(OC)cc2)=C(/C(=O)O)c2ccc3c(c2)OCO3)cc(OC)c1OC | 10.30
17 | COc1ccc(C(=O)/C(Cc2cccc3ccccc23)=C(\C(=O)O)c2ccc3c(c2)OCO3)cc1 | 7.85
18 | COc1ccc([C@H]2[C@H](C(=O)O)[C@@H](c3ccc4c(c3)OCO4)CN2CC(=O)NC(Cc2ccccc2)c2ccccc2)cc1 (stereo partly drawn) | 8.41

Results, then the compound that gave them:

Row | pIC50 | SMILES
19 | 7.02 | CCOc1ccc2c(c1)[C@@H](c1ccc(OC)cc1)N(CC(=O)O)[C@@H]2c1ccc2c(c1)OCO2
20 | 9.30 | COc1ccc(C(=O)/C(Cc2cc(OC)c(OC)c(OC)c2)=C(\C(=O)O)c2cc(OC)c3c(c2)OCO3)cc1
21 | 6.30 | COc1cccc(C(=O)/C(Cc2ccccc2)=C(\C(=O)O)c2ccc3c(c2)OCO3)c1
22 | 9.54 | CCCCN(CCCC)C(=O)CN1C[C@H](c2ccc3c(c2)OCO3)[C@@H](C(=O)O)[C@@H]1CCCCC(C)C
23 | 9.92 | CCOc1cc(C/C(C(=O)c2ccc(OC)cc2)=C(/C(=O)O)c2ccc3c(c2)OCO3)cc(OCC)c1OCC
24 | 9.11 | C/C=C/CC[C@H]1[C@H](C(=O)O)[C@@H](c2ccc3c(c2)OCO3)CN1CC(=O)N(CCCC)CCCC
25 | 6.20 | CCc1ccc(C(=O)/C(Cc2ccccc2)=C(\C(=O)O)c2ccc3c(c2)OCO3)cc1
26 | 8.52 | COc1ccc(C(=O)/C(Cc2cccc(OC)c2)=C(\C(=O)O)c2ccc3c(c2)OCO3)cc1
27 | 6.96 | COc1ccc(C(=O)/C(Cc2ccc(Cl)cc2)=C(\C(=O)O)c2ccc3c(c2)OCO3)cc1
28 | 6.39 | CCCCC1=C(C(=O)O)C(c2ccc3c(c2)OCO3)Oc2ccc(OC(C)C)cc21 (stereo not drawn)
29 | 9.15 | COc1ccc([C@H]2[C@H](C(=O)O)[C@@H](c3ccc4c(c3)OCO4)CN2CC(=O)NC(c2ccccc2)C(C)C)cc1 (stereo partly drawn)
30 | 7.96 | COc1ccc(C(=O)/C(Cc2ccccc2)=C(\C(=O)O)c2ccc3c(c2)OCO3)cc1OC
31 | 7.34 | CCCNC(=O)CN1C[C@@H](c2ccc3c(c2)OCO3)[C@H](C(=O)O)[C@H]1c1ccc(OC)cc1
32 | 5.69 | COc1ccc([C@@H]2[C@@H](CC(=O)O)[C@H](c3ccc4c(c3)OCO4)CN2CC(N)=O)cc1
33 | 8.74 | COc1ccc(C/C(C(=O)c2ccc(OC)cc2)=C(/C(=O)O)c2ccc3c(c2)OCO3)cc1
